# Assays:
# Format in all cases: ADME, organism-based
# Parameters in all cases: dose 10 mg/kg
# [1] = Clearance in mouse at 10 mg/kg; conditions: in vivo
# How it was run: (§1)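 Mice (n = 3) dosed at 10 mg/kg in 50% PEG400/50% water; pharmacokinetic parameters given as mean ± deviation.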
# [2] = Volume of distribution in mouse at 10 mg/kg; conditions: in vivo, read-out: Vdss; how it was run: as §1
# [3] = Mean residence time in mouse at 10 mg/kg; conditions: in vivo; how it was run: as §1
# [4] = Half life in mouse at 10 mg/kg; conditions: in vivo; how it was run: as §1
compound,measurement,setting,value
Cc1ccc(C(=O)N(CCCN)C(c2nn3c(Cl)ccc3c(=O)n2Cc2ccccc2)C2CC2)cc1 (centres undefined),clearance,[1],16 mL/min/kg
same,Vd,[2],5.9 L/kg
same,MRT,[3],6.5 h
same,half-life,[4],4.5 h
